For three molecules, IC50 results are on record in ChEMBL document CHEMBL1131161 (J Med Chem, 1998).

One experiment has as its system CV-1. Nature of the experiment: Inhibitory concentration in CV-1 cell. In kind it is functional, cell-based, Cercopithecidae. As to conditions: Chlorocebus aethiops.
Another experiment concerns the target Estrogen receptor (Homo sapiens, UniProt Q92731+P03372). As to conditions: cv-1.
The target of experiment [1] is T1, Mineralocorticoid receptor (Homo sapiens, UniProt P08235).
T1 sequence (P08235 whole entry): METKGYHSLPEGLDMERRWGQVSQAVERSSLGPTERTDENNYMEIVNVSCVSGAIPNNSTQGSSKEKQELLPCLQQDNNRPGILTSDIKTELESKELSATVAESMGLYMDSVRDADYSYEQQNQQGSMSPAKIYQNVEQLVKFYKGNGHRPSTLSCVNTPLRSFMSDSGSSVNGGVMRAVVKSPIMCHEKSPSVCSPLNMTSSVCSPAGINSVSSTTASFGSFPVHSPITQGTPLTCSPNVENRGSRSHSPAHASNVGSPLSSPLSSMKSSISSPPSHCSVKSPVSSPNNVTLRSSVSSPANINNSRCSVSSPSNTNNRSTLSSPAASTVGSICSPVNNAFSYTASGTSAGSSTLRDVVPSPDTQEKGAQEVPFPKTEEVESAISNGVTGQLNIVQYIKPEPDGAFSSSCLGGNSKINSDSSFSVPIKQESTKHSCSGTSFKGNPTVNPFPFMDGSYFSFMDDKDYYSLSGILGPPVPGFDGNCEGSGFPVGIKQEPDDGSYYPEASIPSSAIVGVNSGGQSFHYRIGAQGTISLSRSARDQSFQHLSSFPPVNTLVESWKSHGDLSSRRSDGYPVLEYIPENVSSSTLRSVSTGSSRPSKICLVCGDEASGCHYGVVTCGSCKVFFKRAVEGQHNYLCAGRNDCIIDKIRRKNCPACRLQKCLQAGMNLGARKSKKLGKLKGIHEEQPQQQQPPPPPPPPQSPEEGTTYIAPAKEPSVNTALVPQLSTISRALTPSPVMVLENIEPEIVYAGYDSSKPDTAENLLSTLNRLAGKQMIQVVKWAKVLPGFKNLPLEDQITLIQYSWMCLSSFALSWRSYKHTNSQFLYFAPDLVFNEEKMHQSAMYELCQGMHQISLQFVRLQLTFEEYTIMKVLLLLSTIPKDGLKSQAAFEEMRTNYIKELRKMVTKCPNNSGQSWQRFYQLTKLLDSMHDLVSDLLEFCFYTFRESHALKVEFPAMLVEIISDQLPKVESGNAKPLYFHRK
Nature of the experiment: Inhibitory activity (IC50) against human mineralocorticoid receptor expressed in CV-1 cells. In kind it is cell-based. In short, it runs like this: (§1)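 Cotransfection assays in CV-1 cells with a luciferase reporter, read as normalized LUC expression. In antagonist mode, the reference agonists were DHT for hAR, dexamethasone for hGR and aldosterone for hMR. Antagonist efficacy was expressed as the percent of maximal inhibition of the agonist. Values are means of at least three separate experiments in triplicate, or of two experiments.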

The target of experiment [2] is T2, Androgen receptor (Homo sapiens, UniProt P10275).
T2 sequence (P10275 whole entry): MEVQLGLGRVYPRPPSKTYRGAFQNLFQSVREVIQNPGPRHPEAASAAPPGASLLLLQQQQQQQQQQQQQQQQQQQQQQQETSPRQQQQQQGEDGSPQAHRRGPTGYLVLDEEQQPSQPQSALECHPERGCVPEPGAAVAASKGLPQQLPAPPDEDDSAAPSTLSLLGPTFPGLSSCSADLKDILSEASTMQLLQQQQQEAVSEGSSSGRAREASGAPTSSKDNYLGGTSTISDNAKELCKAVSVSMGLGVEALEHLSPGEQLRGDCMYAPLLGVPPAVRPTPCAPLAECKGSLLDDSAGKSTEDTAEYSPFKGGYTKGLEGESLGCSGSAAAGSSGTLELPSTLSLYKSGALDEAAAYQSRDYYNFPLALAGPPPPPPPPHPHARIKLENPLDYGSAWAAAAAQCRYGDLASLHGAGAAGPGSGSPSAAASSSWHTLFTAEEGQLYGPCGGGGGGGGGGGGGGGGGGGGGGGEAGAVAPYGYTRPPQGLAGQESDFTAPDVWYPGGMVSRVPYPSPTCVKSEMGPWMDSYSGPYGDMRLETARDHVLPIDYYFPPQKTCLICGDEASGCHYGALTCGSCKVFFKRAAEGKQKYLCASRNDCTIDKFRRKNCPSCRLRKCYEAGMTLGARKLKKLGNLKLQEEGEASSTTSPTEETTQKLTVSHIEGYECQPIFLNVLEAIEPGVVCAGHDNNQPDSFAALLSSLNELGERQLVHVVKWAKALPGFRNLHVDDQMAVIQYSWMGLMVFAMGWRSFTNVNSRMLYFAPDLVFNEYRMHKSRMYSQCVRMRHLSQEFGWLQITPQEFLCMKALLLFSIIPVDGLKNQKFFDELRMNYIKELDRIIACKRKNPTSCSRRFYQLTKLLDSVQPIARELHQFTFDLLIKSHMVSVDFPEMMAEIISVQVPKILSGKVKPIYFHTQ

For the next experiment, the target named is T3, Glucocorticoid receptor (Homo sapiens, UniProt P04150).
T3 sequence (P04150 whole entry): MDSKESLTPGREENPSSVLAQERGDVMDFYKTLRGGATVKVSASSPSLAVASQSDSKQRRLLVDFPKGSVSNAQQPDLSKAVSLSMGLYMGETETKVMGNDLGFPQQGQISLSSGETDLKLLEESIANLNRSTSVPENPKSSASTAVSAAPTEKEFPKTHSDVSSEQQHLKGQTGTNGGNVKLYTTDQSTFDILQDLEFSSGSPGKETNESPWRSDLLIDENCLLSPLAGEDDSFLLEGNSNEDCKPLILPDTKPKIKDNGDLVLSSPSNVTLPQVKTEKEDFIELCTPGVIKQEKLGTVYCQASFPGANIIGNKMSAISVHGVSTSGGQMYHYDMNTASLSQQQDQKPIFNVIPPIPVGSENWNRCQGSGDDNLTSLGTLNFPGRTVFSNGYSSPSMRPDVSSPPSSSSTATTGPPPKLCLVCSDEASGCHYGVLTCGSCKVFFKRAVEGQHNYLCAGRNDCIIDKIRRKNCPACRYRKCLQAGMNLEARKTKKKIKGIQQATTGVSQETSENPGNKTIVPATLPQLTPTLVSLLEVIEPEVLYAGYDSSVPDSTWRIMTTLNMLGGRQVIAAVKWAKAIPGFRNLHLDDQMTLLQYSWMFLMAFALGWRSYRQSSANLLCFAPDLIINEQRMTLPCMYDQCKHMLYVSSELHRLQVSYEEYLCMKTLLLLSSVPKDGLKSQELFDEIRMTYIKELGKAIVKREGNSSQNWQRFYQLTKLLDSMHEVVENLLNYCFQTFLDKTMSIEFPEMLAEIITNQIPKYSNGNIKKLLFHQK
Briefly: Inhibitory activity (IC50) against human glucocorticoid receptor expressed in CV-1 cells. In kind it is cell-based. In short, it runs like this:
as §1

For experiment [3], the target named is T2, Androgen receptor. Briefly: Inhibitory activity (IC50) against human androgen receptor expressed in CV-1 cells. The class given is cell-based. In short, it runs like this:
as §1

On to `CC1=CC(C)(C)Nc2ccc3c(c21)/C(=C/c1ccccc1C)Oc1ccccc1-3`, for which the half-inhibitory concentration (IC50) was over 10 µM in the experiment on CV-1; under 0.02 µM on Estrogen receptor; over 10 µM in experiment [1]; 1.06 µM against Androgen receptor [2]; 1.05 µM on Glucocorticoid receptor.

With `CC1=CC(C)(C)Nc2ccc3c(c21)/C(=C/c1cc(F)ccc1F)Oc1ccccc1-3`, the 50% inhibitory concentration (IC50) with CV-1 was over 10 µM; at Estrogen receptor it was over 10 µM; in experiment [1] it was over 10 µM; against Glucocorticoid receptor, 0.371 µM; at Androgen receptor [3], 1.6 µM.

Consider `CC1=CC(C)(C)Nc2ccc3c(c21)/C(=C/c1ccc(F)c(F)c1)Oc1ccccc1-3`, for which the IC50 in the experiment with CV-1 was over 10 µM; on Estrogen receptor, over 10 µM; in experiment [1] it was over 10 µM; against Glucocorticoid receptor, 1.65 µM; against Androgen receptor [3], 0.916 µM.

For orientation: IC50 means the concentration that gives 50% inhibition. The low end stands for higher potency, the high end for lower potency.
